In brackets after ≈: the same amount, converted by molar mass. Where a SMILES comes first, the peptide text is derived from it. The star is where a group is joined. X1 = C[C@H]1c2ccc(N*)c(O)c2C(=O)C2=C(O)[C@]3(O)C(O)=C(C(N)=O)C(=O)[C@@H](N(C)C)C3[C@@H](O)C21
Experiments:
Type in all cases: functional
[1] = system: Escherichia coli; experiment: In vitro antibacterial activity was measured on gram negative bacteria Escherichia coli UBMS 90-5 sensitive cell lines
In short: (§1)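 MIC by agar dilution on Mueller-Hinton II agar; inoculum (1–5) × 10^5 CFU/mL; antibiotic range 32–0.004 μg/mL; plates incubated 18 h at 35 °C in forced-air incubator. MIC taken as lowest concentration inhibiting growth. Tetracycline, minocycline and doxycycline run as standards in each assay.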

[2] = system: Staphylococcus aureus; experiment: In vitro antibacterial activity was measured on gram positive bacteria Staphylococcus aureus smith cell lines; in short: as §1
[3] = system: Staphylococcus aureus; experiment: In vitro antibacterial activity was measured on gram positive bacteria Staphylococcus aureus UBMS 90-3 sensitive cell lines; in short: as §1
[4] = system: Escherichia coli; experiment: In vitro antibacterial activity was measured on gram negative bacteria Escherichia coli UBMS 90-4 tet-M (ribosomal protection) cell lines
In short: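 Agar dilution MIC on Mueller-Hinton II agar. Inoculum (1–5) × 10^5 CFU/mL, drug range 32–0.004 μg/mL. Plates incubated 18 h at 35 °C in a forced-air incubator. MIC is the lowest concentration that inhibits growth. The strain panel covered tetracycline-sensitive and -resistant strains. Tetracycline, minocycline and doxycycline were run as standards in each assay.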

[5] = system: Staphylococcus aureus; experiment: In vitro antibacterial activity was measured on gram positive bacteria Staphylococcus aureus UBMS 88-7 tet-k(efflux resistance) cell lines
[6] = system: Staphylococcus aureus; experiment: In vitro antibacterial activity was measured on gram positive bacteria Staphylococcus aureus UBMS 90-1 tet-M (ribosomal protection) cell lines; in short: as §1
[7] = system: Escherichia coli; experiment: In vitro antibacterial activity was measured on gram negative bacteria Escherichia coli PRP-1 tet-a(efflux resistance) cell lines
[8] = system: Escherichia coli; experiment: In vitro antibacterial activity was measured on gram negative bacteria Escherichia coli J3272 tet-C(efflux resistance) cell lines
[9] = system: Escherichia coli; experiment: In vitro antibacterial activity was measured on gram negative bacteria Escherichia coli UBMS 88-1 tet-B(efflux resistance) cell lines

SMILES: C[C@H]1c2ccc(NC(=O)[C@@H](N)CCC(N)=O)c(O)c2C(=O)C2=C(O)[C@]3(O)C(O)=C(C(N)=O)C(=O)[C@@H](N(C)C)C3[C@@H](O)C21 (some centres undefined)
- MIC [1]: 16 µg/mL (≈ 27.2 µM)
- MIC [2]: 4 µg/mL (≈ 6.81 µM)
- MIC [3]: 1 µg/mL (≈ 1.7 µM)
- MIC [4]: > 32 µg/mL
- MIC [5]: 32 µg/mL (≈ 54.5 µM)
- MIC [6]: > 32 µg/mL

SMILES: CNCC(=O)Nc1ccc2c(c1O)C(=O)C1=C(O)[C@]3(O)C(O)=C(C(N)=O)C(=O)[C@@H](N(C)C)C3[C@@H](O)C1[C@H]2C (some centres undefined)
- MIC [1]: 8 µg/mL (≈ 15.1 µM)
- MIC [2]: 8 µg/mL (≈ 15.1 µM)
- MIC [3]: 4 µg/mL (≈ 7.54 µM)
- MIC [4]: 4 µg/mL (≈ 7.54 µM)
- MIC [7]: > 32 µg/mL
- MIC [5]: > 32 µg/mL
- MIC [6]: 8 µg/mL (≈ 15.1 µM)
- MIC [8]: > 32 µg/mL

SMILES: C[C@H]1c2ccc(NC(=O)[C@H](Cc3ccccc3)N(C)C)c(O)c2C(=O)C2=C(O)[C@]3(O)C(O)=C(C(N)=O)C(=O)[C@@H](N(C)C)C3[C@@H](O)C21 (some centres undefined)
- MIC [1]: 32 µg/mL (≈ 50.4 µM)
- MIC [2]: 4 µg/mL (≈ 6.3 µM)
- MIC [3]: 1 µg/mL (≈ 1.58 µM)
- MIC [4]: 16 µg/mL (≈ 25.2 µM)
- MIC [6]: 2 µg/mL (≈ 3.15 µM)

SMILES: CCN(CC)CC(=O)Nc1ccc2c(c1O)C(=O)C1=C(O)[C@]3(O)C(O)=C(C(N)=O)C(=O)[C@@H](N(C)C)C3[C@@H](O)C1[C@H]2C (some centres undefined)
- MIC [1]: 0.5 µg/mL (≈ 0.873 µM)
- MIC [2]: 0.25 µg/mL (≈ 0.437 µM)
- MIC [3]: 0.12 µg/mL (≈ 0.21 µM)
- MIC [4]: 0.5 µg/mL (≈ 0.873 µM)
- MIC [7]: 4 µg/mL (≈ 6.99 µM)
- MIC [5]: 1 µg/mL (≈ 1.75 µM)
- MIC [9]: 1 µg/mL (≈ 1.75 µM)
- MIC [6]: 2 µg/mL (≈ 3.49 µM)
- MIC [8]: 2 µg/mL (≈ 3.49 µM)

SMILES: CC(C)C[C@H](NC(=O)[C@@H](N)CC(C)C)C(=O)Nc1ccc2c(c1O)C(=O)C1=C(O)[C@]3(O)C(O)=C(C(N)=O)C(=O)[C@@H](N(C)C)C3[C@@H](O)C1[C@H]2C (some centres undefined)
- MIC [1]: > 32 µg/mL
- MIC [2]: 8 µg/mL (≈ 11.7 µM)
- MIC [3]: 4 µg/mL (≈ 5.83 µM)
- MIC [4]: > 32 µg/mL
- MIC [5]: 32 µg/mL (≈ 46.7 µM)
- MIC [6]: 4 µg/mL (≈ 5.83 µM)

SMILES: CCCCNCC(=O)Nc1ccc2c(c1O)C(=O)C1=C(O)[C@]3(O)C(O)=C(C(N)=O)C(=O)[C@@H](N(C)C)C3[C@@H](O)C1[C@H]2C (some centres undefined)
- MIC [1]: 0.5 µg/mL (≈ 0.873 µM)
- MIC [2]: 0.5 µg/mL (≈ 0.873 µM)
- MIC [3]: 0.25 µg/mL (≈ 0.437 µM)
- MIC [4]: 1 µg/mL (≈ 1.75 µM)
- MIC [7]: 4 µg/mL (≈ 6.99 µM)
- MIC [5]: 8 µg/mL (≈ 14 µM)
- MIC [6]: 4 µg/mL (≈ 6.99 µM)

SMILES: CC(C)C(=O)Nc1ccc2c(c1O)C(=O)C1=C(O)[C@]3(O)C(O)=C(C(N)=O)C(=O)[C@@H](N(C)C)C3[C@@H](O)C1[C@H]2C (some centres undefined)
- MIC [1]: > 32 µg/mL
- MIC [2]: 1 µg/mL (≈ 1.89 µM)
- MIC [3]: 0.5 µg/mL (≈ 0.944 µM)
- MIC [4]: > 32 µg/mL
- MIC [9]: 16 µg/mL (≈ 30.2 µM)
- MIC [6]: > 32 µg/mL

SMILES: CC(C)C[C@@H](N)C(=O)Nc1ccc2c(c1O)C(=O)C1=C(O)[C@]3(O)C(O)=C(C(N)=O)C(=O)[C@@H](N(C)C)C3CC1C2 (some centres undefined)
- MIC [1]: 8 µg/mL (≈ 14.7 µM)
- MIC [2]: 8 µg/mL (≈ 14.7 µM)
- MIC [3]: 8 µg/mL (≈ 14.7 µM)
- MIC [4]: 8 µg/mL (≈ 14.7 µM)
- MIC [6]: 16 µg/mL (≈ 29.5 µM)

SMILES: CC(C)C[C@H](NC(=O)[C@H](CC(C)C)NC(=O)[C@H](CC(C)C)NC(=O)[C@@H](N)CC(C)C)C(=O)Nc1ccc2c(c1O)C(=O)C1=C(O)[C@]3(O)C(O)=C(C(N)=O)C(=O)[C@@H](N(C)C)C3[C@@H](O)C1[C@H]2C (some centres undefined) (H-LLLL-X1)
- MIC [1]: > 32 µg/mL
- MIC [2]: 16 µg/mL (≈ 17.5 µM)
- MIC [3]: 32 µg/mL (≈ 35.1 µM)
- MIC [4]: > 32 µg/mL
- MIC [6]: > 32 µg/mL

SMILES: C[C@H]1c2ccc(NC(=O)[C@@H](N)CCCCN)c(O)c2C(=O)C2=C(O)[C@]3(O)C(O)=C(C(N)=O)C(=O)[C@@H](N(C)C)C3[C@@H](O)C21 (some centres undefined)
- MIC [1]: > 32 µg/mL
- MIC [2]: > 32 µg/mL
- MIC [3]: > 32 µg/mL
- MIC [4]: > 32 µg/mL
- MIC [5]: 16 µg/mL (≈ 27.2 µM)
- MIC [6]: > 32 µg/mL

SMILES: C[C@H]1c2ccc(NC(=O)CN3CCCC3)c(O)c2C(=O)C2=C(O)[C@]3(O)C(O)=C(C(N)=O)C(=O)[C@@H](N(C)C)C3[C@@H](O)C21 (some centres undefined)
- MIC [1]: 0.5 µg/mL (≈ 0.876 µM)
- MIC [2]: 0.5 µg/mL (≈ 0.876 µM)
- MIC [3]: 0.25 µg/mL (≈ 0.438 µM)
- MIC [4]: 0.25 µg/mL (≈ 0.438 µM)
- MIC [7]: 2 µg/mL (≈ 3.51 µM)
- MIC [5]: 4 µg/mL (≈ 7.01 µM)
- MIC [6]: 1 µg/mL (≈ 1.75 µM)
- MIC [8]: 1 µg/mL (≈ 1.75 µM)

SMILES: CN(C)c1ccc(O)c2c1CC1C[C@H]3[C@H](N(C)C)C(=O)C(C(N)=O)=C(O)[C@@]3(O)C(=O)C1=C2O (some centres undefined)
- MIC [1]: 1 µg/mL (≈ 2.19 µM)
- MIC [2]: 0.12 µg/mL (≈ 0.262 µM)
- MIC [3]: 0.06 µg/mL (≈ 0.131 µM)
- MIC [4]: > 32 µg/mL
- MIC [6]: 4 µg/mL (≈ 8.74 µM)

SMILES: CC(C)C[C@H](NC(=O)CN)C(=O)Nc1ccc2c(c1O)C(=O)C1=C(O)[C@]3(O)C(O)=C(C(N)=O)C(=O)[C@@H](N(C)C)C3[C@@H](O)C1[C@H]2C (some centres undefined)
- MIC [1]: > 32 µg/mL
- MIC [2]: 16 µg/mL (≈ 25.4 µM)
- MIC [3]: > 32 µg/mL
- MIC [4]: > 32 µg/mL
- MIC [6]: > 32 µg/mL

SMILES: C[C@H]1c2cccc(O)c2C(=O)C2=C(O)[C@]3(O)C(O)=C(C(N)=O)C(=O)[C@@H](N(C)C)[C@@H]3[C@@H](O)C21 (some centres undefined)
- MIC [1]: 1 µg/mL (≈ 2.25 µM)
- MIC [2]: 0.12 µg/mL (≈ 0.27 µM)
- MIC [3]: 0.12 µg/mL (≈ 0.27 µM)
- MIC [4]: > 32 µg/mL
- MIC [7]: 16 µg/mL (≈ 36 µM)
- MIC [9]: 32 µg/mL (≈ 72 µM)
- MIC [6]: 8 µg/mL (≈ 18 µM)
- MIC [8]: 16 µg/mL (≈ 36 µM)

SMILES: C[C@H]1c2ccc(NC(=O)[C@@H](N)CCC(=O)O)c(O)c2C(=O)C2=C(O)[C@]3(O)C(O)=C(C(N)=O)C(=O)[C@@H](N(C)C)C3[C@@H](O)C21 (some centres undefined)
- MIC [1]: > 32 µg/mL
- MIC [2]: > 32 µg/mL
- MIC [3]: 32 µg/mL (≈ 54.4 µM)
- MIC [4]: > 32 µg/mL
- MIC [6]: > 32 µg/mL

Source: ChEMBL document CHEMBL1127343, “"Glycylcyclines". 3. 9-Aminodoxycyclinecarboxamides” (1994)
